According to ChEMBL document CHEMBL1158565, “Antagonism of 4-substituted 1,4-dihydropyridine-3,5-dicarboxylates toward voltage-dependent L-type Ca2+ channels Ca V 1.3 and Ca V 1.2” (Bioorg Med Chem, 2010):

Columns and labels:
[1] = target: Voltage-dependent L-type calcium channel subunit alpha-1D (Rattus norvegicus) (UniProt P27732); experiment: Antagonist activity at rat Cav1.3 expressed in HEK293 cells assessed as inhibition of voltage pulse-induced calcium current at 200 nM by FLIPR calcium 4 assay; format: functional, cell-based; conditions: in the assay text read “by whole-cell patch-clamp recording” for “by FLIPR calcium 4 assay”
Chain of Voltage-dependent L-type calcium channel subunit alpha-1D (Rattus norvegicus) (P27732 whole entry, the tested form may be a part): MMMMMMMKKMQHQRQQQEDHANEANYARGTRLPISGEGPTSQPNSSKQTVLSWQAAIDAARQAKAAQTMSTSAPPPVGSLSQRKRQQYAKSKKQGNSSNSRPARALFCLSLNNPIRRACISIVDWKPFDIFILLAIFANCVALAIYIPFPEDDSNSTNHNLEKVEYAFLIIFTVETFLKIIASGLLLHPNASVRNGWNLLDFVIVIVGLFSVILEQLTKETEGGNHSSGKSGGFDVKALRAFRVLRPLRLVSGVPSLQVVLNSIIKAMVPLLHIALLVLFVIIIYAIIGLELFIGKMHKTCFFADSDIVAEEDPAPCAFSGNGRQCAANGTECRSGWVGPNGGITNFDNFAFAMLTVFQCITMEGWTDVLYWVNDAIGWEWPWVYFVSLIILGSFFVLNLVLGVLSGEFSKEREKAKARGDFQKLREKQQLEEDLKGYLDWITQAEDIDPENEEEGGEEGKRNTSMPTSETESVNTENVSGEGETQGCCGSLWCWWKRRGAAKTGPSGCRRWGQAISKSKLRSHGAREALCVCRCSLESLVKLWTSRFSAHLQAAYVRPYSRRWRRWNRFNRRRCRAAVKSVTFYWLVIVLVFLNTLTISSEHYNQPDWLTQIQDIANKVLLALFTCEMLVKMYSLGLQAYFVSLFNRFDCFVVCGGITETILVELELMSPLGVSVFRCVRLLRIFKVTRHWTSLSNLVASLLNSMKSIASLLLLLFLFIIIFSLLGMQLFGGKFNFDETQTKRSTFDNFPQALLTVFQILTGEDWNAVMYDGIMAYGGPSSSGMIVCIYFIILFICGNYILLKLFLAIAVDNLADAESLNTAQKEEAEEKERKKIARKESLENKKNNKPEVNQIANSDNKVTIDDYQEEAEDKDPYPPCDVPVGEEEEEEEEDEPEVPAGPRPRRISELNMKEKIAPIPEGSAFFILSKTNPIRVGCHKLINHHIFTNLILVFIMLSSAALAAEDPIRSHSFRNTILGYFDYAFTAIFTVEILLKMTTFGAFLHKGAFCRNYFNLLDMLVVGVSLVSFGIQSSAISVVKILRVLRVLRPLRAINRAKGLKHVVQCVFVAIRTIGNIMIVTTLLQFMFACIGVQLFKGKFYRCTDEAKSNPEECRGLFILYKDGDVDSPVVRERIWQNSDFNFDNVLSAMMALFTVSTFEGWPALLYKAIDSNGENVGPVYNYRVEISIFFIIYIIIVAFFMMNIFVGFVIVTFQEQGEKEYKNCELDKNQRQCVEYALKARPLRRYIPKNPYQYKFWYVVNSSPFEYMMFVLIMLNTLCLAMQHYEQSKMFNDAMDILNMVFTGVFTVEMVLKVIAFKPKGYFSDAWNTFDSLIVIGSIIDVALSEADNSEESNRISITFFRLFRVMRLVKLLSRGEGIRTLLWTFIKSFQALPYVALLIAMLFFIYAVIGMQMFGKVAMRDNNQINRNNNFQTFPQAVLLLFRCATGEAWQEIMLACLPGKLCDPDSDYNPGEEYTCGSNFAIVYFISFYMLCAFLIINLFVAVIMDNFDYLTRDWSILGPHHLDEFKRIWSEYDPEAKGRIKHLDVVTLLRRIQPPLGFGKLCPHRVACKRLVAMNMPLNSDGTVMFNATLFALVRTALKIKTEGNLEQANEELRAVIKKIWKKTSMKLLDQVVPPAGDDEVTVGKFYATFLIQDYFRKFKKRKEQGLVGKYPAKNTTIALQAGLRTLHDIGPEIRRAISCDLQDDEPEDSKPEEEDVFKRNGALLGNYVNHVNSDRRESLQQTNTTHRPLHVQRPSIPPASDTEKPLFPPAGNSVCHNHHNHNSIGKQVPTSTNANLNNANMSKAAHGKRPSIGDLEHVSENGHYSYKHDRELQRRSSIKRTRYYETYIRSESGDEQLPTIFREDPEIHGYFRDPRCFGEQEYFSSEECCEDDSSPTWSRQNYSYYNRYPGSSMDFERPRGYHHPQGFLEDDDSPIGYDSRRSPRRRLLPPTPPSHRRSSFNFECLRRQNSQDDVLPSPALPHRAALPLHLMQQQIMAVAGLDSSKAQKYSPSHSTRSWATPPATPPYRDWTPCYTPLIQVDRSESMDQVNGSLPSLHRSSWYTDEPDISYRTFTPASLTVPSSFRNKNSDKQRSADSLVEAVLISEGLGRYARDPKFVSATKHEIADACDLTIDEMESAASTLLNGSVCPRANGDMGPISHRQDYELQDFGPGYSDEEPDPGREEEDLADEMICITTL
Summary of the method: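 Whole-cell patch clamp on tsA201 cells transiently cotransfected with rabbit Cav1.2 α1C or rat Cav1.3 α1D, Cavβ3 and Cavα2δ-1 (1:1:1) plus GFP. GFP cells were recorded after replating at 48 h. Bath (mM): 110 NaCl, 1 MgCl2, 10 BaCl2, 10 HEPES, 10 glucose, 20 CsCl, pH 7.4. Compound was diluted from DMSO stock and perfused. Pulses ran from -60 mV to +10 or 0 mV with tetrodotoxin at about 22 °C. Read-out was percent current inhibition.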

[2] = Selectivity ratio of antagonist activity at rat Cav1.3 to antagonist activity at rabbit Cav1.2 at 200 nM; format: functional
Summary of the method: (§1)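 Percent inhibition of Cav1.3 current was divided by that of Cav1.2 at the same concentration. Currents were from whole-cell patch clamp in transiently transfected tsA201 cells: Ba2+ bath, pH 7.4, steps from -60 mV, about 22 °C.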

[3] = target: T1, Voltage-dependent L-type calcium channel subunit alpha-1C (Oryctolagus cuniculus, UniProt P15381); experiment: Antagonist activity at rabbit Cav1.2 expressed in tsA201 cells assessed as inhibition of voltage pulse-induced calcium current at 200 nM by whole-cell patch-clamp recording
T1 sequence (P15381 whole entry): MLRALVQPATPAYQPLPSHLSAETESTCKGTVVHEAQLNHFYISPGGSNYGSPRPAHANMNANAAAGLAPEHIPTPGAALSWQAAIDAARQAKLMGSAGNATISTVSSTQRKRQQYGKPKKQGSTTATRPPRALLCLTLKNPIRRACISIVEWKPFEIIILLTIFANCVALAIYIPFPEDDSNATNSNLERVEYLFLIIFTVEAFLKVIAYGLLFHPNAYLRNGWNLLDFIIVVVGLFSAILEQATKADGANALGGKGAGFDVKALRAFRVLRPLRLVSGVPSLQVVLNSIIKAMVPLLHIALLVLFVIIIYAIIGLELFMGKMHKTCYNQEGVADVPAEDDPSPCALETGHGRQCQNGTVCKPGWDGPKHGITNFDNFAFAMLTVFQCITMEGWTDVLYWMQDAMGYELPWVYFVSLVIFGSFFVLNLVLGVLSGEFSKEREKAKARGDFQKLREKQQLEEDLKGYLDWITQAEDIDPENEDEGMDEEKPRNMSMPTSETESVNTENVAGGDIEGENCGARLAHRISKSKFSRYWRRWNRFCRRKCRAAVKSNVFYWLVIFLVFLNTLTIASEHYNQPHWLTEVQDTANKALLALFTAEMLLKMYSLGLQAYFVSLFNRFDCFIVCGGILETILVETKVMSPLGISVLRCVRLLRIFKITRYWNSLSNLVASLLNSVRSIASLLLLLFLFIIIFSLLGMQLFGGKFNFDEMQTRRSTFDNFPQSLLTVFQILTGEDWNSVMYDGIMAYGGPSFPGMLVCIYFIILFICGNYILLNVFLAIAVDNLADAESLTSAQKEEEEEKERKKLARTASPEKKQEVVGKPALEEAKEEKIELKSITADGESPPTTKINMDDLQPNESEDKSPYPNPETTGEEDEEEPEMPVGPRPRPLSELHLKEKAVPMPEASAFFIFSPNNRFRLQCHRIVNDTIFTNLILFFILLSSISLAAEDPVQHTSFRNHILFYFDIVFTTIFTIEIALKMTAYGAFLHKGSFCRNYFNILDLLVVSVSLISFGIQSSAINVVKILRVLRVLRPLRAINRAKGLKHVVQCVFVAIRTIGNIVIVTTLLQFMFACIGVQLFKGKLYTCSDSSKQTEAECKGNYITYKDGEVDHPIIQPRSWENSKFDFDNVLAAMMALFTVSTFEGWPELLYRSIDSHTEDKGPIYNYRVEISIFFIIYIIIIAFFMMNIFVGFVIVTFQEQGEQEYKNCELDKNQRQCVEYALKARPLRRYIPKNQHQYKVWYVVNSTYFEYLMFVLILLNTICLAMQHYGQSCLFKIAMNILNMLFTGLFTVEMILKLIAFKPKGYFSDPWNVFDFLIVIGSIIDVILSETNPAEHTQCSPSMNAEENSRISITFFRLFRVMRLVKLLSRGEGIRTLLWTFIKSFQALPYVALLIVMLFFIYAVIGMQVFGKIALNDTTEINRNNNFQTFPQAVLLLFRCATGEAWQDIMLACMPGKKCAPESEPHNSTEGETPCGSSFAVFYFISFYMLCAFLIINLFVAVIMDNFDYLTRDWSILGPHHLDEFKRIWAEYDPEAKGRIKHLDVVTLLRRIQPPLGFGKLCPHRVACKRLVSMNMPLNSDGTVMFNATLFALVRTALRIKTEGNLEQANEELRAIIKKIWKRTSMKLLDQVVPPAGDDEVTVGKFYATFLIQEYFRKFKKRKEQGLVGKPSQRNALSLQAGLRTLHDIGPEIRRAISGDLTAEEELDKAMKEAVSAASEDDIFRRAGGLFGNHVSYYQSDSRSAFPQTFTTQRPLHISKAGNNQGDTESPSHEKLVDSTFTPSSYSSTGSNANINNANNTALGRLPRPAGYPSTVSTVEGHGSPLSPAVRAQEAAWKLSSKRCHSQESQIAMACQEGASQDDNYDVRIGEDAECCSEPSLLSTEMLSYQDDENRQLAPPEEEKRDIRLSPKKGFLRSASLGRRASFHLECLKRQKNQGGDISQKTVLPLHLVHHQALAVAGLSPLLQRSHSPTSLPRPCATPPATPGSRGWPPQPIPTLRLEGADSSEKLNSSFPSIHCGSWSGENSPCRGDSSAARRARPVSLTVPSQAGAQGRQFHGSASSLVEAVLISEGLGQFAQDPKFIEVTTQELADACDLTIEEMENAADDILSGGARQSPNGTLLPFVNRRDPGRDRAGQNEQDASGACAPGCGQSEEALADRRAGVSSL

[4] = Selectivity ratio of antagonist activity at rat Cav1.3 to antagonist activity at rabbit Cav1.2 at 100 nM; format: functional; summary of the method: as §1
[5] = target: Voltage-dependent L-type calcium channel subunit alpha-1D (Rattus norvegicus) (UniProt P27732); experiment: Antagonist activity at rat Cav1.3 expressed in HEK293 cells assessed as inhibition of voltage pulse-induced calcium current at 100 nM by whole-cell patch-clamp recording
[6] = target: T1, Voltage-dependent L-type calcium channel subunit alpha-1C; experiment: Antagonist activity at rabbit Cav1.2 expressed in tsA201 cells assessed as inhibition of voltage pulse-induced calcium current at 100 nM by whole-cell patch-clamp recording
[7] = target: Voltage-dependent L-type calcium channel subunit alpha-1D (Rattus norvegicus, UniProt P27732); experiment: Antagonist activity at rat Cav1.3 expressed in HEK293 cells assessed as inhibition of voltage pulse-induced calcium current by FLIPR calcium 4 assay; format: functional, cell-based
Chain of Voltage-dependent L-type calcium channel subunit alpha-1D (P27732 whole entry): as the sequence (P27732 whole entry, the tested form may be a part) above
Summary of the method: (§2)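 HEK293 lines stably expressing Cavβ3 and Cavα2δ-1 plus Cav1.2 α1C (rabbit) or Cav1.3 α1D (rat) were selected with zeocin/hygromycin. Calcium signals were read by FLIPR with Calcium 4 dye. IC50 came from 11-point dose-response curves. Signal percentage error (SD/mean) was 6.4% for Cav1.2 and 4.1% for Cav1.3 cells.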

[8] = target: T1, Voltage-dependent L-type calcium channel subunit alpha-1C; experiment: Antagonist activity at rabbit Cav1.2 expressed in HEK293 cells assessed as inhibition of voltage pulse-induced calcium current by FLIPR calcium 4 assay; format: functional, cell-based; summary of the method: as §2

Row | Compound | inhibition [1] [%] | Selectivity ratio [2] | inhibition at 0.2 µM [3] [%] | also measured
1 | CCOC(=O)C1=C(C)NC(C)=C(C(=O)OCC)C1c1ccccc1I | 95 | 0.99 | 96 | 
2 | COC(=O)C1=C(C)NC(C)=C(C(=O)OC(C)(C)C)C1c1cccc([N+](=O)[O-])c1 (centres undefined) [MEBUDIPINE] | 85 | 0.93 | 91 | 
3 | CCOC(=O)C1=C(C)NC(C)=C(C(=O)OCC)C1c1cc(C(F)(F)F)cc(C(F)(F)F)c1 | 38 | 1 | 38 | 
4 | CCOC(=O)C1=C(C)NC(C)=C(C(=O)OCC)C1c1cccc(F)c1 |  |  |  | Selectivity ratio [4]: 0.75; inhibition [5]: 48%; inhibition at 0.1 µM [6]: 64%
5 | CCOC(=O)C1=C(CC)NC(CC)=C(C(=O)OCC)C1c1cccc([N+](=O)[O-])c1 |  |  |  | Selectivity ratio [4]: 0.71; inhibition [5]: 37%; inhibition at 0.1 µM [6]: 52%
6 | COC(=O)C1=C(C)NC(C)=C(C(=O)OC(C)C)C1c1cccc([N+](=O)[O-])c1 (centres undefined) | 89 | 0.93 | 96 | 
7 | CCOC(=O)C1=C(C)NC(C)=C(C(=O)OCC)C1c1ccsc1 | 50 | 0.93 | 54 | 
8 | CCOC(=O)C1=C(C)NC(C)=C(C(=O)OCC)C1c1ccc2ccccc2c1 | 12 | 0.75 | 16 | 
9 | CCCC1=C(C(=O)OCC)C(c2cccc([N+](=O)[O-])c2)C(C(=O)OCC)=C(CCC)N1 |  |  |  | Selectivity ratio [4]: 1.07; inhibition [5]: 27%; inhibition at 0.1 µM [6]: 25%
10 | CCOC(=O)C1=C(C)N=C(C)/C(=C(/O)OCC)C1c1ccncc1 (centres undefined) | 15 | 0.56 | 27 | 
11 | COC(=O)C1=C(C)NC(C)=C(C(=O)OC)C1c1ccccc1[N+](=O)[O-] [NIFEDIPINE] |  |  |  | Selectivity ratio [4]: 0.67; inhibition [5]: 46%; inhibition at 0.1 µM [6]: 69%
12 | CCOC(=O)C1=C(C)NC(C)=C(C(=O)OCC)C1c1cc(Br)cc(Br)c1 | 72 | 0.98 | 74 | 
13 | CCOC(=O)C1=C(C)N=C(C)/C(=C(/O)OCC)C1c1cccs1 (centres undefined) | 57 | 0.87 | 65 | 
14 | CCOC(=O)C1=C(C)NC(C)=C(C(=O)OCC)C1c1ccccc1 |  |  |  | Selectivity ratio [4]: 0.85; inhibition [5]: 41%; inhibition at 0.1 µM [6]: 48%
15 | CC1=C(C(=O)OC(C)C)C(c2cccc([N+](=O)[O-])c2)C(C(=O)OC(C)C)=C(C)N1 | 66 | 0.86 | 77 | 
16 | CCOC(=O)C1=C(C)NC(C)=C(C(=O)OC)C1c1cccc([N+](=O)[O-])c1 (centres undefined) [NITRENDIPINE] |  |  |  | Selectivity ratio [4]: 0.55; inhibition [5]: 34%; inhibition at 0.1 µM [6]: 62%
17 | COC(=O)C1=C(C)NC(C)=C(C(=O)OCC(C)C)C1c1cccc([N+](=O)[O-])c1 (centres undefined) | 90 | 0.96 | 94 | 
18 | CCOC(=O)C1=C(C)NC(C)=C(C(=O)OCC)C1c1ccccc1-c1ccccc1 | 65 | 0.89 | 73 | 
19 | CCOC(=O)C1=C(C)NC(C)=C(C(=O)OCC)C1c1ccc(Cl)c([N+](=O)[O-])c1 | 66 | 0.77 | 86 | 
20 | CCOC(=O)C1=C(C)NC(C)=C(C(=O)OCC)C1c1csc2ccccc12 | 57 | 0.7 | 80 | 
21 | CCOC(=O)C1=C(C)NC(C)=C(C(=O)OCC)C1C1CCCCC1 | 21 | 0.81 | 26 | 

Row | Compound | inhibition [1] [%] | Selectivity ratio [2] | inhibition at 0.2 µM [3] [%] | also measured
22 | CCOC(=O)C1=C(C)NC(C)=C(C(=O)OCC)C1c1cccc(Br)c1 |  |  |  | Selectivity ratio [4]: 0.98; inhibition [5]: 80%; inhibition at 0.1 µM [6]: 82%
23 | CCOC(=O)C1=C(C)NC(C)=C(C(=O)OCC)C1c1ccoc1 | 32 | 0.57 | 56 | 
24 | CCOC(=O)C1=C(C)NC(C)=C(C(=O)OCC)C1c1cc([N+](=O)[O-])ccc1Cl | 89 | 0.92 | 97 | 
25 | CCOC(=O)C1=C(C)NC(CC)=C(C(=O)OCC)C1c1cccc([N+](=O)[O-])c1 (centres undefined) | 88 | 0.95 | 93 | 
26 | CCOC(=O)C1=C(C(F)(F)F)NC(C(F)(F)F)=C(C(=O)OCC)C1c1cccc([N+](=O)[O-])c1 | 38 | 1.11 | 34 | 
27 | CC1=C(C(=O)OC(C)(C)C)C(c2cccc([N+](=O)[O-])c2)C(C(=O)OC(C)(C)C)=C(C)N1 |  |  |  | Selectivity ratio [4]: 0.69; inhibition [5]: 22%; inhibition at 0.1 µM [6]: 32%
28 | COC(=O)C1=C(C)N=C(C)/C(=C(/O)OC)C1(C)c1ccccc1 (centres undefined) |  |  |  | IC50 [7]: 2310 nM; IC50 [8]: 1470 nM
29 | COC(=O)C1=C(C)NC(C)=C(C(=O)OCC2CC2)C1c1cccc([N+](=O)[O-])c1 (centres undefined) |  |  |  | IC50 [7]: 21 nM; IC50 [8]: 28 nM
30 | COC(=O)C1=C(C)NC(C)=C(C(=O)OC)C1c1ccccc1SC |  |  |  | IC50 [7]: 35 nM; IC50 [8]: 8 nM
31 | COC(=O)C1=C(C)NC(C)=C(C(=O)OCCNC(=O)C(F)(F)F)C1c1cccc([N+](=O)[O-])c1 (centres undefined) |  |  |  | IC50 [7]: 550 nM; IC50 [8]: 410 nM
32 | CCOC(=O)C1=C(C)NC(C)=C(C(=O)OCc2ccc([N+](=O)[O-])cc2)C1c1cccc([N+](=O)[O-])c1 (centres undefined) |  |  |  | IC50 [7]: 140 nM; IC50 [8]: 130 nM
33 | COC(=O)C1=C(C)NC(C)=C(C(=O)OC2C=CCCC2)C1c1cccc([N+](=O)[O-])c1 (centres undefined) |  |  |  | IC50 [7]: 10 nM; IC50 [8]: 10 nM
34 | COC(=O)C1=C(C)NC(C)=C(C(=O)OCCC#N)[C@H]1c1cccc([N+](=O)[O-])c1 |  |  |  | IC50 [7]: 589 nM; IC50 [8]: 143 nM
35 | CCOC(=O)C1=C(C)NC(C)=C(C(=O)OCC)C1c1ccccc1SC |  |  |  | IC50 [7]: 15 nM; IC50 [8]: 8 nM
36 | COC(=O)C1=C(C)NC(C)=C(C(=O)OCCCCc2ccccc2)C1c1cccc([N+](=O)[O-])c1 (centres undefined) |  |  |  | IC50 [7]: 38 nM; IC50 [8]: 10 nM
37 | CCOC(=O)C1=C(C(F)(F)F)NC(C(F)(F)F)=C(C(=O)OCC)C1c1cccc(C(F)(F)F)c1 | 67 | 1.1 | 61 | 
38 | CCCC1C(C(=O)OCC)=C(C)NC(C)=C1C(=O)OCC | 36 | 0.86 | 42 | 
39 | COC(=O)C1=C(C)NC(C)=C(C(=O)OCc2ccco2)C1c1cccc([N+](=O)[O-])c1 (centres undefined) |  |  |  | IC50 [7]: 15 nM; IC50 [8]: 20 nM
40 | CC1=C(C(=O)OCC(C)C)C(c2cccc([N+](=O)[O-])c2)C(C(=O)OCC(C)C)=C(C)N1 | 59 | 1.14 | 52 | 
41 | COC(=O)C1=C(C)NC(C)=C(C(=O)OCc2ccc3c(c2)OCO3)C1c1cccc([N+](=O)[O-])c1 (centres undefined) |  |  |  | IC50 [7]: 22 nM; IC50 [8]: 13 nM
42 | CCOC(=O)C1=C(C)NC(CCl)=C(C(=O)OCC)C1c1cccc([N+](=O)[O-])c1 (centres undefined) |  |  |  | IC50 [7]: 53 nM; IC50 [8]: 10 nM
